In brackets after ≈: the same amount, converted by molar mass.
Tests used:
[1] = Selectivity index, ratio of EC50 for toxicity in human BEAS2B cells to MIC50 for antifungal activity against Aspergillus nidulans ATCC 38163; type: cell-based; settings: read-out: Selectivity Index
Method in brief: (§1)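 Selectivity index is the EC50 against the mammalian line (A549 or BEAS-2B) divided by the MIC against the given fungal strain.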

Candida albicans [2] = assay: Antifungal activity against ITC and FLC-susceptible Candida albicans ATCC MYA-2876 incubated for 48 hrs by modified CLSI M27-A3 protocol based method; type: functional; settings: ATCC MYA-2876, 48 h
Method in brief: (§2)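 Because these Candida strains show trailing growth, MIC-2 was read, meaning 50% growth inhibition. Caspofungin and voriconazole were tested here; other controls came from earlier work.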

[3] = Selectivity index, ratio of EC50 for toxicity in human BEAS2B cells to MIC50 for antifungal activity against ITC and FLC-resistant Candida albicans ATCC 1237; type: cell-based; settings: BEAS-2B cells, read-out: Selectivity Index; method in brief: as §1
[4] = Selectivity index, ratio of EC50 for toxicity in human BEAS2B cells to MIC50 for antifungal activity against ITC and FLC-susceptible Candida albicans ATCC MYA-2876; type: cell-based; settings: BEAS-2B cells, read-out: Selectivity Index
Method in brief: (§3)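 Ratio of the compound's EC50 against BEAS-2B cells to its MIC against the named C. albicans strain. […] For C. albicans strains other than ATCC 10231, trailing growth meant MIC-2 was taken, meaning 50% growth inhibition.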

Candida albicans [5] = assay: Antifungal activity against Candida albicans ATCC 10231 incubated for 48 hrs by modified CLSI M27-A3 protocol based method; type: functional; settings: ATCC 10231, 48 h
Method in brief: (§4)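 For C. albicans ATCC 10231, C. krusei ATCC 6258 and C. parapsilosis ATCC 22019, MIC-0 was read, meaning complete growth inhibition. For azole controls, MIC-2 (50% growth inhibition) was reported instead. Caspofungin and voriconazole were tested here; other controls came from earlier work.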

Candida albicans [6] = assay: Antifungal activity against ITC and FLC-susceptible Candida albicans ATCC MYA-2310 incubated for 48 hrs by modified CLSI M27-A3 protocol based method; type: functional; settings: ATCC MYA-2310, 48 h
[7] = Selectivity index, ratio of EC50 for toxicity in human BEAS2B cells to MIC50 for antifungal activity against Candida glabrata ATCC 2001; type: cell-based; settings: BEAS-2B cells, read-out: Selectivity Index; method in brief: as §1
[8] = Selectivity index, ratio of EC50 for toxicity in human A549 cells to MIC50 for antifungal activity against Candida albicans ATCC 64124; type: cell-based; settings: read-out: Selectivity Index; method in brief: as §1
Candida parapsilosis = assay: Antifungal activity against Candida parapsilosis ATCC 22019 incubated for 48 hrs by modified CLSI M27-A3 protocol based method; type: functional; settings: Lodderomyces parapsilosis, ATCC 22019, 48 h; method in brief: as §4
[9] = Selectivity index, ratio of EC50 for toxicity in human BEAS2B cells to MIC50 for antifungal activity against Candida krusei ATCC 6258; type: cell-based; settings: BEAS-2B cells, read-out: Selectivity Index; method in brief: as §1
[10] = Selectivity index, ratio of EC50 for toxicity in human A549 cells to MIC50 for antifungal activity against Aspergillus nidulans ATCC 38163; type: cell-based; settings: read-out: Selectivity Index; method in brief: as §1
[11] = Selectivity index, ratio of EC50 for toxicity in human BEAS2B cells to MIC50 for antifungal activity against Aspergillus terreus ATCC MYA-3633; type: cell-based; settings: read-out: Selectivity Index; method in brief: as §1
Candida albicans [12] = assay: Antifungal activity against ITC and FLC-resistant Candida albicans ATCC MYA-1003 incubated for 48 hrs by modified CLSI M27-A3 protocol based method; type: functional; settings: ATCC MYA-1003, 48 h; method in brief: as §2
[13] = Selectivity index, ratio of EC50 for toxicity in human BEAS2B cells to MIC50 for antifungal activity against ITC and FLC-resistant Candida albicans ATCC MYA-90819; type: cell-based; settings: BEAS-2B cells, read-out: Selectivity Index; method in brief: as §3
[14] = Toxicity in human A549 cells assessed as reduction in cell viability incubated for 24 hrs by resazurin dye based assay
Method in brief: (§5)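 Toxicity tested in the nucleated lines A549 and BEAS-2B to give EC50 values. Selectivity index is EC50 against the mammalian line divided by the MIC against a given fungal strain.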

[15] = Toxicity in human BEAS2B cells assessed as reduction in cell viability incubated for 24 hrs by resazurin dye based assay; settings: BEAS-2B cells; method in brief: as §5
Nakaseomyces glabratus = assay: Antifungal activity against Candida glabrata ATCC 2001 incubated for 48 hrs by modified CLSI M27-A3 protocol based method; type: functional; settings: ATCC 2001, 48 h
[16] = Selectivity index, ratio of EC50 for toxicity in human A549 cells to MIC50 for antifungal activity against ITC and FLC-resistant Candida albicans ATCC MYA-1003; type: cell-based; settings: read-out: Selectivity Index; method in brief: as §1
[17] = Selectivity index, ratio of EC50 for toxicity in human A549 cells to MIC50 for antifungal activity against Aspergillus flavus ATCC MYA-3631; type: cell-based; settings: read-out: Selectivity Index; method in brief: as §1
[18] = Selectivity index, ratio of EC50 for toxicity in human BEAS2B cells to MIC50 for antifungal activity against Candida albicans ATCC 10231; type: cell-based; settings: BEAS-2B cells, read-out: Selectivity Index; method in brief: as §1
Aspergillus terreus = assay: Antifungal activity against Aspergillus terreus ATCC MYA-3633 incubated for 48 hrs by CLSI M38-A2 protocol based method; type: functional; settings: ATCC MYA-3633, 48 h
[19] = Selectivity index, ratio of EC50 for toxicity in human BEAS2B cells to MIC50 for antifungal activity against ITC and FLC-resistant Candida albicans ATCC MYA-1003; type: cell-based; settings: BEAS-2B cells, read-out: Selectivity Index; method in brief: as §1
Aspergillus nidulans = assay: Antifungal activity against Aspergillus nidulans ATCC 38163 incubated for 48 hrs by CLSI M38-A2 protocol based method; type: functional; settings: ATCC 38163, 48 h
[20] = Selectivity index, ratio of EC50 for toxicity in human A549 cells to MIC50 for antifungal activity against ITC and FLC-susceptible Candida albicans ATCC MYA-2876; type: cell-based; settings: read-out: Selectivity Index; method in brief: as §1
[21] = Selectivity index, ratio of EC50 for toxicity in human BEAS2B cells to MIC50 for antifungal activity against Candida albicans ATCC 64124; type: cell-based; settings: BEAS-2B cells, read-out: Selectivity Index; method in brief: as §1
[22] = Selectivity index, ratio of EC50 for toxicity in human A549 cells to MIC50 for antifungal activity against ITC and FLC-resistant Candida albicans ATCC MYA-90819; type: cell-based; settings: read-out: Selectivity Index; method in brief: as §1
[23] = Selectivity index, ratio of EC50 for toxicity in human A549 cells to MIC50 for antifungal activity against Candida glabrata ATCC 2001; type: cell-based; settings: read-out: Selectivity Index; method in brief: as §1
Pichia kudriavzevii = assay: Antifungal activity against Candida krusei ATCC 6258 incubated for 48 hrs by modified CLSI M27-A3 protocol based method; type: functional; settings: ATCC 6258, 48 h; method in brief: as §4
Candida albicans [24] = assay: Antifungal activity against Candida albicans ATCC 64124 incubated for 48 hrs by modified CLSI M27-A3 protocol based method; type: functional; settings: ATCC 64124, 48 h
[25] = Selectivity index, ratio of EC50 for toxicity in human A549 cells to MIC50 for antifungal activity against Candida krusei ATCC 6258; type: cell-based; settings: read-out: Selectivity Index; method in brief: as §1
Candida albicans [26] = assay: Antifungal activity against ITC and FLC-resistant Candida albicans ATCC 1237 incubated for 48 hrs by modified CLSI M27-A3 protocol based method; type: functional; settings: ATCC 1237, 48 h; method in brief: as §2
[27] = Selectivity index, ratio of EC50 for toxicity in human A549 cells to MIC50 for antifungal activity against Candida albicans ATCC 10231; type: cell-based; settings: read-out: Selectivity Index; method in brief: as §1
Candida albicans [28] = assay: Antifungal activity against ITC and FLC-resistant Candida albicans ATCC MYA-90819 incubated for 48 hrs by modified CLSI M27-A3 protocol based method; type: functional; settings: ATCC MYA-90819, 48 h
Aspergillus flavus = assay: Antifungal activity against Aspergillus flavus ATCC MYA-3631 incubated for 48 hrs by CLSI M38-A2 protocol based method; type: functional; settings: ATCC MYA-3631, 48 h
[29] = Selectivity index, ratio of EC50 for toxicity in human BEAS2B cells to MIC50 for antifungal activity against ITC and FLC-susceptible Candida albicans ATCC MYA-2310; type: cell-based; settings: BEAS-2B cells, read-out: Selectivity Index; method in brief: as §3
[30] = Selectivity index, ratio of EC50 for toxicity in human A549 cells to MIC50 for antifungal activity against ITC and FLC-susceptible Candida albicans ATCC MYA-2310; type: cell-based; settings: read-out: Selectivity Index; method in brief: as §1
[31] = Selectivity index, ratio of EC50 for toxicity in human A549 cells to MIC50 for antifungal activity against Aspergillus terreus ATCC MYA-3633; type: cell-based; settings: read-out: Selectivity Index; method in brief: as §1
[32] = Selectivity index, ratio of EC50 for toxicity in human BEAS2B cells to MIC50 for antifungal activity against Aspergillus flavus ATCC MYA-3631; type: cell-based; settings: read-out: Selectivity Index; method in brief: as §1
[33] = Selectivity index, ratio of EC50 for toxicity in human A549 cells to MIC50 for antifungal activity against ITC and FLC-resistant Candida albicans ATCC 1237; type: cell-based; settings: read-out: Selectivity Index; method in brief: as §1

Structure (SMILES): CC[C@@H]([C@H](C)O)n1ncn(-c2ccc(N3CCN(c4ccc(OC[C@@H]5CO[C@@](Cn6cncn6)(c6ccc(F)cc6F)C5)cc4)CC3)cc2)c1=O [POSACONAZOLE]
- selectivity ratio [1]: 133
- MIC50 (Candida albicans [2]): 11.1 µM (≈ 7.78 µg/mL)
- selectivity ratio [3]: 2
- selectivity ratio [4]: 3
- MIC50 (Candida albicans [5]): 0.71 µM (≈ 0.498 µg/mL)
- MIC50 (Candida albicans [6]): 44.7 µM (≈ 31.3 µg/mL)
- selectivity ratio [7]: 217
- selectivity ratio [8]: 1
- MIC50 (Candida parapsilosis): < 0.04 µM
- selectivity ratio [9]: 433 to 867
- selectivity ratio [10]: 190
- selectivity ratio [11]: 54
- MIC50 (Candida albicans [12]): 22.3 µM (≈ 15.6 µg/mL)
- selectivity ratio [13]: 1
- EC50 at 24 h [14]: 37 µg/mL (≈ 52.8 µM)
- EC50 at 24 h [15]: 26 µg/mL (≈ 37.1 µM)
- MIC50 (Nakaseomyces glabratus): 0.17 µM (≈ 0.119 µg/mL)
- selectivity ratio [16]: 2
- selectivity ratio [17]: 154
- selectivity ratio [18]: 52
- MIC50 (Aspergillus terreus): 0.68 µM (≈ 0.477 µg/mL)
- selectivity ratio [19]: 2
- MIC50 (Aspergillus nidulans): 0.28 µM (≈ 0.196 µg/mL)
- selectivity ratio [20]: 5
- selectivity ratio [21]: 0.4
- selectivity ratio [22]: 1
- selectivity ratio [23]: 308
- MIC50 (Pichia kudriavzevii): 0.09 µM (≈ 0.0631 µg/mL)
- MIC50 (Candida albicans [24]): > 89.2 µM
- selectivity ratio [25]: 617 to 1230
- MIC50 (Candida albicans [26]): 22.3 µM (≈ 15.6 µg/mL)
- selectivity ratio [27]: 74
- MIC50 (Candida albicans [28]): 44.7 µM (≈ 31.3 µg/mL)
- MIC50 (Aspergillus flavus): 0.34 µM (≈ 0.238 µg/mL)
- selectivity ratio [29]: 1
- selectivity ratio [30]: 1
- selectivity ratio [31]: 77
- selectivity ratio [32]: 108
- selectivity ratio [33]: 2

Source: ChEMBL document CHEMBL4265871, “Novel alkylated azoles as potent antifungals” (Eur J Med Chem, 2017)
